In ChEMBL document CHEMBL4680175, “Sulfonamide-based ring-fused analogues for CAN508 as novel carbonic anhydrase inhibitors endowed with antitumor activity: Design, synthesis, and in vitro biological evaluation” (Eur J Med Chem, 2020):
Calls of active or inactive are those of the source. No cut-off for these calls is given here.

Columns and labels:
Carbonic anhydrase 9 = Carbonic anhydrase 9 (Homo sapiens, UniProt Q16790); experiment: Inhibition of recombinant human carbonic anhydrase 9 preincubated with enzyme for 15 mins by phenol red dye based stopped flow CO2 hydrase assay
CDK9/cyclin T1 = CDK9/cyclin T1 (Homo sapiens, UniProt P50750); experiment: Inhibition of human full-length N-terminal GST/His6-tagged CDK9 (1 to 372 residues)/His6-tagged Cyclin-T1 (1 to 726 residues) expressed in sf9 cells using (YSPTSPS)2KK peptide as substrate in presence of [gamma33P]ATP
Carbonic anhydrase 12 = Carbonic anhydrase 12 (Homo sapiens, UniProt O43570); experiment: Inhibition of recombinant human carbonic anhydrase 12 preincubated with enzyme for 15 mins by phenol red dye based stopped flow CO2 hydrase assay
[1] = target: Cyclin-dependent kinase 2/cyclin E1 (Homo sapiens, UniProt P24941); experiment: Inhibition of CDK2/cyclin E (unknown origin) expressed in baculovirus infected Sf21 insect cells using histone H1 as substrate in presence of [gamma33P]ATP
Carbonic anhydrase 1 = Carbonic anhydrase 1 (Homo sapiens, UniProt P00915); experiment: Inhibition of recombinant human carbonic anhydrase 1 preincubated with enzyme for 15 mins by phenol red dye based stopped flow CO2 hydrase assay
Carbonic anhydrase 2 = Carbonic anhydrase 2 (Homo sapiens, UniProt P00918); experiment: Inhibition of recombinant human carbonic anhydrase 2 preincubated with enzyme for 15 mins by phenol red dye based stopped flow CO2 hydrase assay
Hs-578T = experiment: Antitumor activity against human HS 578T cells assessed as cell growth inhibition at 10 uM incubated for 48 hrs by sulforhodamine B assay; assay type: functional; settings: read-out: GI
Procedure, shortened: (§1)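 NCI Drug Evaluation Branch protocol: primary single-dose screen at 10 μM across a 57-line human cancer panel. Drug exposure is 48 h. Cell growth and viability are read by sulforhodamine B assay. Data are given as a mean graph of percent growth of treated cells and reported as percentage growth inhibition (GI%).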

IGROV-1 = experiment: Antitumor activity against human IGROV1 cells assessed as cell growth inhibition at 10 uM incubated for 48 hrs by sulforhodamine B assay; assay type: functional; settings: read-out: GI; procedure, shortened: as §1
NCI-H322M = experiment: Antitumor activity against human NCI-H322M cells assessed as cell growth inhibition at 10 uM incubated for 48 hrs by sulforhodamine B assay; assay type: functional; settings: read-out: GI; procedure, shortened: as §1
TK-10 = experiment: Antitumor activity against human TK-10 cells assessed as cell growth inhibition at 10 uM incubated for 48 hrs by sulforhodamine B assay; assay type: functional; settings: read-out: GI
Procedure, shortened: (§2)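 NCI one-dose screen: 57-cell-line panel exposed at 10 μM for 48 h, Drug Evaluation Branch protocol. Growth and viability read by sulforhodamine B; data given as percent growth inhibition from the mean-graph of percent growth of treated cells.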

SK-OV-3 = experiment: Antitumor activity against human SK-OV-3 cells assessed as cell growth inhibition at 10 uM incubated for 48 hrs by sulforhodamine B assay; assay type: functional; settings: read-out: GI; procedure, shortened: as §1
ACHN = experiment: Antitumor activity against human ACHN cells assessed as cell growth inhibition at 10 uM incubated for 48 hrs by sulforhodamine B assay; assay type: functional; settings: read-out: GI; procedure, shortened: as §1
786-0 = experiment: Antitumor activity against human 786-0 cells assessed as cell growth inhibition at 10 uM incubated for 48 hrs by sulforhodamine B assay; assay type: functional; settings: read-out: GI; procedure, shortened: as §1
LOX IMVI = experiment: Antitumor activity against human LOX IMVI cells assessed as cell growth inhibition at 10 uM incubated for 48 hrs by sulforhodamine B assay; assay type: functional; settings: read-out: GI; procedure, shortened: as §1
SR = experiment: Antitumor activity against human SR cells assessed as cell growth inhibition at 10 uM incubated for 48 hrs by sulforhodamine B assay; assay type: functional; settings: read-out: GI; procedure, shortened: as §2
NCI-H522 = experiment: Antitumor activity against human NCI-H522 cells assessed as cell growth inhibition at 10 uM incubated for 48 hrs by sulforhodamine B assay; assay type: functional; settings: read-out: GI; procedure, shortened: as §1
NCI/ADR-RES = experiment: Antitumor activity against human NCI/ADR-RES cells assessed as cell growth inhibition at 10 uM incubated for 48 hrs by sulforhodamine B assay; assay type: functional, cell-based; procedure, shortened: as §1
M14 = experiment: Antitumor activity against human M14 cells assessed as cell growth inhibition at 10 uM incubated for 48 hrs by sulforhodamine B assay; assay type: functional; settings: read-out: GI; procedure, shortened: as §1
RXF 393 = experiment: Antitumor activity against human RXF 393 cells assessed as cell growth inhibition at 10 uM incubated for 48 hrs by sulforhodamine B assay; assay type: functional; settings: read-out: GI; procedure, shortened: as §1
UO-31 = experiment: Antitumor activity against human UO-31 cells assessed as cell growth inhibition at 10 uM incubated for 48 hrs by sulforhodamine B assay; assay type: functional; settings: read-out: GI; procedure, shortened: as §2
A498 = experiment: Antitumor activity against human A498 cells assessed as cell growth inhibition at 10 uM incubated for 48 hrs by sulforhodamine B assay; assay type: functional; settings: read-out: GI; procedure, shortened: as §1
BT-549 = experiment: Antitumor activity against human BT-549 cells assessed as cell growth inhibition at 10 uM incubated for 48 hrs by sulforhodamine B assay; assay type: functional; settings: read-out: GI; procedure, shortened: as §1
SNB-75 = experiment: Antitumor activity against human SNB-75 cells assessed as cell growth inhibition at 10 uM incubated for 48 hrs by sulforhodamine B assay; assay type: functional; settings: read-out: GI; procedure, shortened: as §2
NCI-H460 = experiment: Antitumor activity against human NCI-H460 cells assessed as cell growth inhibition at 10 uM incubated for 48 hrs by sulforhodamine B assay; assay type: functional; settings: read-out: GI; procedure, shortened: as §1
CAKI-1 = experiment: Antitumor activity against human CAKI-1 cells assessed as cell growth inhibition at 10 uM incubated for 48 hrs by sulforhodamine B assay; assay type: functional; settings: read-out: GI; procedure, shortened: as §1

Sequence of Carbonic anhydrase 1 (P00915 whole entry): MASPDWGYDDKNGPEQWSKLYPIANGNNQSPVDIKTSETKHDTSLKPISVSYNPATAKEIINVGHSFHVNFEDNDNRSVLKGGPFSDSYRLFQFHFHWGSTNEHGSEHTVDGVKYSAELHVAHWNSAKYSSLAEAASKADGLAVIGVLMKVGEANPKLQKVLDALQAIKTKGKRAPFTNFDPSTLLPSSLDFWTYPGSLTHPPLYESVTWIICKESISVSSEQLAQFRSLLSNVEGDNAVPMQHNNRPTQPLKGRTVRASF
Sequence of Carbonic anhydrase 12 (O43570 whole entry): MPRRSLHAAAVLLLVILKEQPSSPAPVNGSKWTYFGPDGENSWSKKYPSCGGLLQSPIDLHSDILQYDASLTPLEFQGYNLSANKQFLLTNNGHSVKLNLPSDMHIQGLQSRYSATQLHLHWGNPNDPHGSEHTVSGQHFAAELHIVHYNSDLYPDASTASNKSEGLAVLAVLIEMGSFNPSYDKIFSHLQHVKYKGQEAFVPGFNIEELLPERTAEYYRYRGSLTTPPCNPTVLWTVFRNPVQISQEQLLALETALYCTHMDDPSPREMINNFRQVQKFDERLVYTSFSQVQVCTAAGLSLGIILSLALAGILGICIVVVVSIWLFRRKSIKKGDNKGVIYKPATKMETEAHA
Sequence of CDK9/cyclin T1 (O60563 whole entry, the tested form may be a part): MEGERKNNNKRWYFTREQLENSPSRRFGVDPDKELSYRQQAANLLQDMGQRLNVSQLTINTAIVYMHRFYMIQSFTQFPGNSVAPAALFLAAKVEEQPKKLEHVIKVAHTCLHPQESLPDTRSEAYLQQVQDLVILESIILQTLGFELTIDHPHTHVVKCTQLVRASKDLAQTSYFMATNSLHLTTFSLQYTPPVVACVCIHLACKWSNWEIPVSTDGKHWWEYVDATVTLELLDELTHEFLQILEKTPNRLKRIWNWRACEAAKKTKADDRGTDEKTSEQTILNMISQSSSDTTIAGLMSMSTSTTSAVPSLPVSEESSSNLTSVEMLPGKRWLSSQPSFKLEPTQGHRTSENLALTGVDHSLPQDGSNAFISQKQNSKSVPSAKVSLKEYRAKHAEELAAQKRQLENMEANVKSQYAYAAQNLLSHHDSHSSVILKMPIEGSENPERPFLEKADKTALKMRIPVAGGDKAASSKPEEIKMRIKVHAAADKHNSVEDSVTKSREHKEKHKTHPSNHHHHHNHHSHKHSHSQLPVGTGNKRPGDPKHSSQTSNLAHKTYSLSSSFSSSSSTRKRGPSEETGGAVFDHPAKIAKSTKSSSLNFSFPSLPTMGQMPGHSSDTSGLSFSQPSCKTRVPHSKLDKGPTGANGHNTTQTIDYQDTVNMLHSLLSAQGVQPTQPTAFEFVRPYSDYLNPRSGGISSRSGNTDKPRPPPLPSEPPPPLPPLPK
Sequence of CDK9/cyclin T1 (P50750 whole entry, the tested form may be a part): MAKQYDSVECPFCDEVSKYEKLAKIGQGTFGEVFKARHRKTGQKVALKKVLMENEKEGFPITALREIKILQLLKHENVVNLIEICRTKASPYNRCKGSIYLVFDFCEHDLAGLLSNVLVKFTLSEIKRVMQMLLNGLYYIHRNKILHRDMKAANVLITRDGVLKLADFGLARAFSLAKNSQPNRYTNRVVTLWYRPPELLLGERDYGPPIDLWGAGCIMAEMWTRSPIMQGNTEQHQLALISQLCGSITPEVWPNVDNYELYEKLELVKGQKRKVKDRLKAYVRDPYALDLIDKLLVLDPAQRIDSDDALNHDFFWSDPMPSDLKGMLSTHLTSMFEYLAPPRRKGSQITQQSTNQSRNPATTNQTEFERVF

Nc1nn2c(-c3ccc(Br)cc3)ccnc2c1/N=N/c1ccc(S(N)(=O)=O)cc1
Ki (Carbonic anhydrase 9): 65 nM | IC50 (CDK9/cyclin T1): > 12500 nM | Ki (Carbonic anhydrase 12): 54.3 nM | IC50 [1]: 8000 nM | Ki (Carbonic anhydrase 1): 768 nM | Ki (Carbonic anhydrase 2): 38.7 nM

Nc1nn2cc(-c3ccc(Cl)cc3)[nH]c2c1/N=N/c1ccc(S(N)(=O)=O)cc1
Ki (Carbonic anhydrase 9): 16.6 nM | inhibition of growth at 10 µM (Hs-578T): 21% | inhibition of growth at 10 µM (IGROV-1): 21% | inhibition of growth at 10 µM (NCI-H322M): 25% | inhibition of growth at 10 µM (TK-10): 27% | inhibition of growth at 10 µM (SK-OV-3): 21% | inhibition of growth at 10 µM (ACHN): 29% | IC50 (CDK9/cyclin T1): > 12500 nM | inhibition of growth at 10 µM (786-0): 28% | Ki (Carbonic anhydrase 12): 36.5 nM | inhibition of growth at 10 µM (LOX IMVI): 21% | inhibition of growth at 10 µM (SR): 28% | inhibition of growth at 10 µM (NCI-H522): 30% | Activity (NCI/ADR-RES): inactive | inhibition of growth at 10 µM (M14): 21% | IC50 [1]: > 12500 nM | Ki (Carbonic anhydrase 1): 651 nM | inhibition of growth at 10 µM (RXF 393): 29% | inhibition of growth at 10 µM (UO-31): 22% | inhibition of growth at 10 µM (A498): 65% | inhibition of growth at 10 µM (BT-549): 34% | inhibition of growth at 10 µM (SNB-75): 23% | inhibition of growth at 10 µM (NCI-H460): 25% | inhibition of growth at 10 µM (CAKI-1): 35% | Ki (Carbonic anhydrase 2): 22.1 nM
